{"data": "Results collected from several papers", "PIK3CA E545A": "Phosphatidylinositol 4,5-bisphosphate 3-kinase catalytic subunit alpha isoform (PIK3CA, Homo sapiens, UniProt P42336, E545A)", "PIK3CA E545K": "Phosphatidylinositol 4,5-bisphosphate 3-kinase catalytic subunit alpha isoform (PIK3CA, Homo sapiens, UniProt P42336, E545K)", "PIK3CA E542K": "Phosphatidylinositol 4,5-bisphosphate 3-kinase catalytic subunit alpha isoform (PIK3CA, Homo sapiens, UniProt P42336, E542K)", "PIK3CA Q546K": "Phosphatidylinositol 4,5-bisphosphate 3-kinase catalytic subunit alpha isoform (PIK3CA, Homo sapiens, UniProt P42336, Q546K)", "PIK3CA H1047Y": "Phosphatidylinositol 4,5-bisphosphate 3-kinase catalytic subunit alpha isoform (PIK3CA, Homo sapiens, UniProt P42336, H1047Y)", "PIK3CA": "Phosphatidylinositol 4,5-bisphosphate 3-kinase catalytic subunit alpha isoform (PIK3CA, Homo sapiens, UniProt P42336)", "PIK3CA M1043I": "Phosphatidylinositol 4,5-bisphosphate 3-kinase catalytic subunit alpha isoform (PIK3CA, Homo sapiens, UniProt P42336, M1043I)", "PIK3CA I800L": "Phosphatidylinositol 4,5-bisphosphate 3-kinase catalytic subunit alpha isoform (PIK3CA, Homo sapiens, UniProt P42336, I800L)", "note": "Protocols differ between the studies behind these lines."}
{"SMILES": "COc1ncc2cc3ccccc3nc2c1C#N", "target": "PIK3CA E545A", "assay": "cell-free assay, competition with immobilised ligand", "conditions": "5 µM", "remaining binding [%]": 99}
{"SMILES": "F[C@@H]1CCN(c2nccc(-c3cnn4ncccc34)n2)C1", "target": "PIK3CA E545K", "assay": "binding", "conditions": "1 µM", "remaining binding [%]": 100}
{"SMILES": "CCN1CCN(Cc2ccc(C(=O)Nc3ccc(C)c(Oc4ccc5c(c4)CC(=O)N5)c3)cc2C(F)(F)F)CC1", "target": "PIK3CA E542K", "assay": "binding, competition with immobilised ligand", "conditions": "1 µM", "remaining binding [%]": 100}
{"SMILES": "c1cnn2ncc(-c3ccnc(N4CCC45COC5)n3)c2c1", "target": "PIK3CA Q546K", "assay": "binding", "conditions": "1 µM", "remaining binding [%]": 63}
{"SMILES": "C=CC(=O)N1CCC(C(=O)NCC(=O)N2CCN(c3nc(-c4cnc(N)nc4C(F)F)nc(N4CCOCC4)n3)CC2)CC1", "target": "PIK3CA E545K", "assay": "binding, competition with immobilised ligand", "conditions": "1 µM", "remaining binding [%]": 0}
{"SMILES": "O=C(c1ccc(Nc2nccc(-c3cc4ccccc4s3)n2)cc1)N1CCC(N2CCCC2)CC1", "target": "PIK3CA E545A", "assay": "binding, competition with immobilised ligand", "conditions": "1 µM", "remaining binding [%]": 100}
{"SMILES": "COc1cnc(Nc2cccc(S(N)(=O)=O)c2)nc1N1CCN(c2ccccc2)C(=O)C1", "target": "PIK3CA E545A", "assay": "binding, competition with immobilised ligand", "conditions": "1 µM", "remaining binding [%]": 98}
{"SMILES": "O=C(Nc1c[nH]nc1C(=O)NC1CCNCC1)c1cc(F)cc(F)c1", "target": "PIK3CA H1047Y", "assay": "binding, competition with immobilised ligand", "conditions": "1 µM", "remaining binding [%]": 100}
{"SMILES": "CNC(=O)[C@@H]1CC[C@@H](n2c(-c3ccc4cnccc4c3)nc3ccc(C(=O)NCc4cccc(C(N)=O)c4)cc32)C1", "target": "PIK3CA", "assay": "binding, competition with immobilised ligand", "conditions": "1 µM", "remaining binding [%]": 100}
{"SMILES": "CN(C)c1nccc(-c2cnn3ncccc23)n1", "target": "PIK3CA E545K", "assay": "binding", "conditions": "1 µM", "remaining binding [%]": 83}
{"SMILES": "O=C(NCCCC1CCCCC1)c1ccc(CNC(=O)c2cnn(-c3ccccc3)c2C(F)(F)F)cc1", "target": "PIK3CA M1043I", "assay": "cell-free assay, competition with immobilised ligand", "conditions": "0.1 µM", "remaining binding [%]": 68}
{"SMILES": "COc1cnc(Nc2cccc(S(N)(=O)=O)c2)nc1N1CCN(c2ccccc2)CC1", "target": "PIK3CA M1043I", "assay": "binding, competition with immobilised ligand", "conditions": "1 µM", "remaining binding [%]": 79}
{"SMILES": "CN1CCN(c2cnc3c(C4CCN(C(=O)c5ccc(OC(F)(F)F)cc5N)CC4)ncnc3c2)CC1", "target": "PIK3CA E542K", "assay": "cell-free assay, competition with immobilised ligand", "conditions": "1 µM", "remaining binding [%]": 100}
{"SMILES": "N#Cc1ccccc1CSc1nnc2c(n1)[nH]c1ccccc12", "target": "PIK3CA", "assay": "binding, competition with immobilised ligand", "conditions": "10 µM", "remaining binding [%]": 100}
{"SMILES": "CC1CCCN1c1nccc(-c2cnn3ncccc23)n1 (stereo not drawn)", "target": "PIK3CA E545K", "assay": "binding", "conditions": "1 µM", "remaining binding [%]": 100}
{"SMILES": "C[C@@H](c1ccc(-n2cnc3c(N)ncnc32)cc1)N1CCc2nn(C)c(Cc3ccccc3)c2C1=O", "target": "PIK3CA E542K", "assay": "binding, competition with immobilised ligand", "conditions": "0.1 µM", "remaining binding [%]": 83}
{"SMILES": "O=C(NCCCN1CCOCC1)c1ccc(Nc2ncc(Cl)c(-c3ccc(Cl)s3)n2)cc1", "target": "PIK3CA E545A", "assay": "binding, competition with immobilised ligand", "conditions": "1 µM", "remaining binding [%]": 100}
{"SMILES": "CCCOc1ccc([C@H]2[C@H](C(=O)O)[C@@H](c3ccc4c(c3)OCO4)CN2CC(=O)Nc2c(CC)cccc2CC)cc1", "target": "PIK3CA E545A", "assay": "cell-free assay, competition with immobilised ligand", "conditions": "1 µM", "remaining binding [%]": 92}
{"SMILES": "O=C(c1ccc(Nc2ncc(Cl)c(-c3cc4ccccc4s3)n2)cc1)N1CCC(N2CCCC2)CC1", "target": "PIK3CA I800L", "assay": "binding, competition with immobilised ligand", "conditions": "1 µM", "remaining binding [%]": 97}
{"SMILES": "C[C@H](c1cccc(C#N)c1)n1cc(Cl)cc(C(N)=O)c1=N", "target": "PIK3CA Q546K", "assay": "cell-free assay, competition with immobilised ligand", "conditions": "1 µM", "remaining binding [%]": 100}
{"SMILES": "CCN(CC)Cc1cc(Nc2ccnc3cc(Cl)ccc23)ccc1O", "target": "PIK3CA", "assay": "cell-free assay, competition with immobilised ligand", "conditions": "10 µM", "remaining binding [%]": 93}
{"SMILES": "CN(c1ccnc(CNc2nc(Nc3ccc4c(c3)CC(=O)N4)ncc2C(F)(F)F)n1)S(C)(=O)=O", "target": "PIK3CA E545K", "assay": "cell-free assay, competition with immobilised ligand", "conditions": "1 µM", "remaining binding [%]": 100}
{"SMILES": "CN(C)c1nccc(-c2cnc3ncccn23)n1", "target": "PIK3CA M1043I", "assay": "binding", "conditions": "1 µM", "remaining binding [%]": 84}
{"SMILES": "Nc1cnc(N2CCc3cc(S(=O)(=O)Nc4c(F)cc(Cl)cc4F)cc(N4CCCC4=O)c32)nc1", "target": "PIK3CA", "assay": "cell-free assay, competition with immobilised ligand", "conditions": "1 µM", "remaining binding [%]": 76}
{"SMILES": "CN1CCN(c2ccc(Nc3nccc(-c4cccc([N+](=O)[O-])c4)n3)cc2C(F)(F)F)CC1", "target": "PIK3CA I800L", "assay": "binding", "conditions": "10 µM", "remaining binding [%]": 18}
{"SMILES": "O=C(NCCCN1CCOCC1)c1ccc(Nc2nccc(-c3cc4ccccc4s3)n2)cc1", "target": "PIK3CA M1043I", "assay": "binding, competition with immobilised ligand", "conditions": "1 µM", "remaining binding [%]": 80}
{"SMILES": "c1cncc(-c2cccc(Nc3nccc(NC4CCCCC4)n3)c2)c1", "target": "PIK3CA H1047Y", "assay": "binding, competition with immobilised ligand", "conditions": "10 µM", "remaining binding [%]": 89}
{"SMILES": "Nc1ncc2c(n1)-c1c([nH]c3ccc(C#CC4CC4)cc13)CCCC2", "target": "Phosphatidylinositol 4,5-bisphosphate 3-kinase catalytic subunit alpha isoform (PIK3CA, Homo sapiens, UniProt P42336, C420R)", "assay": "binding, competition with immobilised ligand", "conditions": "1 µM", "remaining binding [%]": 86}
{"SMILES": "CCC(=N\\O)/C(C)=C/c1ccc(F)cc1", "target": "PIK3CA E542K", "assay": "cell-free assay, competition with immobilised ligand", "conditions": "1 µM", "remaining binding [%]": 100}
{"SMILES": "CN1CCN(c2ccc(Nc3nccc(-c4ccccc4)n3)cc2C(F)(F)F)CC1", "target": "PIK3CA H1047Y", "assay": "binding", "conditions": "10 µM", "remaining binding [%]": 90}
{"SMILES": "O=C(NCC1CCOCC1)c1n[nH]cc1NC(=O)c1c(F)cccc1F", "target": "PIK3CA Q546K", "assay": "binding, competition with immobilised ligand", "conditions": "1 µM", "remaining binding [%]": 77}
{"SMILES": "Cc1cnc(Nc2ccc(C(=O)N3CCC(N4CCCC4)CC3)cc2)nc1-c1cc2ccccc2s1", "target": "PIK3CA Q546K", "assay": "binding, competition with immobilised ligand", "conditions": "1 µM", "remaining binding [%]": 97}
{"SMILES": "C[C@@H]1CCN(c2nccc(-c3cnn4ncccc34)n2)C1", "target": "PIK3CA H1047Y", "assay": "binding", "conditions": "1 µM", "remaining binding [%]": 93}
{"SMILES": "O=C(c1ccc(Nc2ncc(Cl)c(-c3ccc(Cl)s3)n2)cc1)N1CCC(N2CCCC2)CC1", "target": "PIK3CA Q546K", "assay": "binding, competition with immobilised ligand", "conditions": "1 µM", "remaining binding [%]": 100}
{"SMILES": "CCS(=O)(=O)c1cc2cc(C[C@](O)(CC(C)(C)c3ccc(F)cc3C(N)=O)C(F)(F)F)[nH]c2cn1", "target": "PIK3CA I800L", "assay": "cell-free assay, competition with immobilised ligand", "conditions": "1 µM", "remaining binding [%]": 73}
{"SMILES": "N[C@@H]1CCN(c2nccc(-c3cnn4ncccc34)n2)C1", "target": "PIK3CA I800L", "assay": "binding", "conditions": "1 µM", "remaining binding [%]": 71}
